In ChEMBL document CHEMBL2010803, “Novel NSAID 1-acyl-4-cycloalkyl/arylsemicarbazides and 1-acyl-5-benzyloxy/hydroxy carbamoylcarbazides as potential anticancer agents and antioxidants” (Eur J Med Chem, 2012):
The source made the active and inactive calls. The rule behind the calls is not given here.

What was measured:
[1] = system: Respiratory syncytial virus; test: Antiviral activity against RSV infected in human cervix carcinoma cells assessed as inhibition of virus-induced cytopathic effect at 0.32 to 100 uM; format: functional, organism-based
How it was run: (§1)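 Confluent cell cultures were infected with 100 CCID50 of virus in the presence of test compound at 100, 40, 8, 1.6 and 0.32 μM. Cytopathic effect was scored once it was complete in untreated infected controls.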

Coxsackievirus B4 [2] = test: Antiviral activity against Coxsackievirus B4 infected in human cervix carcinoma cells assessed as inhibition of virus-induced cytopathic effect at 0.32 to 100 uM; format: functional, organism-based; how it was run: as §1
L1210 = test: Cytostatic activity against mouse L1210 cells after 2 days by coulter counter analysis; format: functional, cell-based; conditions: L1210, 48 h
How it was run: (§2)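 300,000–500,000 cells/ml mixed 1:1 with compound dilutions and incubated at 37 °C for 2 days (L1210) or 3 days (CEM, HeLa). Cell number counted with a Coulter counter; HeLa trypsinized before counting.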

CCRF-CEM = test: Cytostatic activity against human CEM cells after 3 days by coulter counter analysis; format: functional, cell-based; conditions: 72 h; how it was run: as §2
HeLa = test: Cytostatic activity against human HeLa cells after 3 days by coulter counter analysis; format: functional, cell-based; conditions: 72 h; how it was run: as §2
HCT-116 = test: Cytostatic activity against human HCT116 cells after 72 hrs by MTT assay; format: functional, cell-based; conditions: HCT-116, 72 h
How it was run: (§3)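 Monolayers in DMEM with 10% FBS, 2 mM L-glutamine and penicillin/streptomycin, 37 °C, 5% CO2. Seeded at 1–3 × 10^4 cells/ml, then compound added in tenfold dilutions (10⁻⁸–10⁻⁴ M) for 72 h. MTT read at 570 nm; percent growth taken against time-zero and untreated controls. IC50 by linear regression; quadruplicate, at least two experiments.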

MCF7 = test: Cytostatic activity against human MCF7 cells after 72 hrs by MTT assay; format: functional, cell-based; conditions: MCF7, 72 h; how it was run: as §3
NCI-H460 = test: Cytostatic activity against human NCI-H460 cells after 72 hrs by MTT assay; format: functional, cell-based; conditions: NCI-H460, 72 h; how it was run: as §3
HaCaT = test: Cytostatic activity against human HaCaT cells after 72 hrs by MTT assay; format: ADME, cell-based; how it was run: as §3
Human alphaherpesvirus 1 = test: Antiviral activity against HSV1 KOS infected in human lung fibroblast assessed as inhibition of virus-induced cytopathic effect at 0.32 to 100 uM; format: functional, organism-based; how it was run: as §1
Human alphaherpesvirus 2 = test: Antiviral activity against HSV2 G infected in human lung fibroblast assessed as inhibition of virus-induced cytopathic effect at 0.32 to 100 uM; format: functional, organism-based; conditions: strain G; how it was run: as §1
Vaccinia virus = test: Antiviral activity against Vaccinia virus infected in human lung fibroblast assessed as inhibition of virus-induced cytopathic effect at 0.32 to 100 uM; format: functional, organism-based; conditions: Orthopoxvirus vaccinia
[3] = system: Vesicular stomatitis virus; test: Antiviral activity against VSV infected in human lung fibroblast assessed as inhibition of virus-induced cytopathic effect at 0.32 to 100 uM; format: functional, organism-based
Human respirovirus 3 = test: Antiviral activity against Parainfluenza virus 3 infected in african green monkey Vero cells assessed as inhibition of virus-induced cytopathic effect at 0.32 to 100 uM; format: functional, organism-based; how it was run: as §1
[4] = system: Mammalian orthoreovirus 1; test: Antiviral activity against Reovirus-1 infected in african green monkey Vero cells assessed as inhibition of virus-induced cytopathic effect at 0.32 to 100 uM; format: functional, organism-based; how it was run: as §1
Sindbis virus = test: Antiviral activity against Sindbis virus infected in african green monkey Vero cells assessed as inhibition of virus-induced cytopathic effect at 0.32 to 100 uM; format: functional, organism-based; how it was run: as §1
Coxsackievirus B4 [5] = test: Antiviral activity against Coxsackievirus B4 infected in african green monkey Vero cells assessed as inhibition of virus-induced cytopathic effect at 0.32 to 100 uM; format: functional, organism-based; how it was run: as §1
Punta Toro virus = test: Antiviral activity against Punta Toro virus infected in african green monkey Vero cells assessed as inhibition of virus-induced cytopathic effect at 0.32 to 100 uM; format: functional, organism-based; how it was run: as §1
[6] = system: Vesicular stomatitis virus; test: Antiviral activity against Vesicular stomatitis virus infected in human cervix carcinoma cells assessed as inhibition of virus-induced cytopathic effect at 0.32 to 100 uM; format: functional, organism-based
How it was run: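 Confluent human cervix carcinoma (HeLa) cultures received 100 CCID50 of VSV together with the compound at 100, 40, 8, 1.6 or 0.32 μM. Cytopathicity was read at the point of full CPE in infected, untreated control wells.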

Felid alphaherpesvirus 1 = test: Antiviral activity against Feline herpesvirus infected in feline CRFK cells assessed as inhibition of virus-induced cytopathic effect at 0.32 to 100 uM; format: functional, organism-based; how it was run: as §1
Feline coronavirus = test: Antiviral activity against Feline coronavirus infected in feline CRFK cells assessed as inhibition of virus-induced cytopathic effect at 0.32 to 100 uM; format: functional, organism-based; how it was run: as §1
Influenza A virus [7] = test: Antiviral activity against Influenza A virus H1N1 infected in MDCK cells assessed as inhibition of virus-induced cytopathic effect at 0.32 to 100 uM; format: functional, organism-based
How it was run: (§4)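 Confluent MDCK monolayers were infected in the presence of the compound at 100, 40, 8, 1.6 and 0.32 μM. Viral cytopathicity was scored once it was complete in untreated infected control cultures.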

Influenza A virus [8] = test: Antiviral activity against Influenza A virus H3N2 infected in MDCK cells assessed as inhibition of virus-induced cytopathic effect at 0.32 to 100 uM; format: functional, organism-based; how it was run: as §4
Influenza B virus = test: Antiviral activity against Influenza B virus infected in MDCK cells assessed as inhibition of virus-induced cytopathic effect at 0.32 to 100 uM; format: functional, organism-based; how it was run: as §4
[9] = system: Human immunodeficiency virus 1; test: Antiviral activity against HIV1 3B infected in human CEM cells assessed as inhibition of virus-induced CEM giant cell formation at 0.32 to 100 uM after 4 days; format: functional, organism-based; conditions: CCRF-CEM
How it was run: (§5)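 CEM cells (~3 × 10^5 cells/cm³) exposed to 100 CCID50/ml of virus and seeded into wells holding compound dilutions. Incubated 4 days at 37 °C, then giant cell formation examined microscopically.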

[10] = system: Human immunodeficiency virus 2; test: Antiviral activity against HIV2 ROD infected in human CEM cells assessed as inhibition of virus-induced CEM giant cell formation at 0.32 to 100 uM after 4 days; format: functional, organism-based; conditions: ISOLATE ROD, CCRF-CEM; how it was run: as §5
[11] = system: Radical scavenging activity; test: Antioxidant activity assessed as DPPH free radical scavenging activity at 100 uM after 20 mins by spectrophotometric analysis; format: functional
How it was run: (§6)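 0.05 mM DPPH in absolute ethanol mixed with an equal volume of compound in DMSO (final 100 μM). Shaken and left 20 or 60 min, then absorbance read at 517 nm and percent activity calculated. Three replicates, averaged.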

[12] = system: Radical scavenging activity; test: Antioxidant activity assessed as DPPH free radical scavenging activity at 100 uM after 60 mins by spectrophotometric analysis; format: functional; how it was run: as §6
[13] = Antioxidant activity assessed as inhibition of AAPH-induced linoleic acid lipid peroxidation by measuring conjugated diene hydroperoxide level; format: functional; set-up: concentration or dose not given beside the values
How it was run: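 Linoleic acid sodium salt (10 μL of 16 mM) in 0.05 M phosphate buffer pH 7.4 at 37 °C. Oxidation started under air with 50 μL of 40 mM AAPH. Conjugated diene hydroperoxide formation followed as absorbance rise at 234 nm; control contains the same DMSO level. At least triplicate.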

Glycine max = test: Inhibition of soybean LOX assessed as conversion of sodium linoleate to 13- hydroperoxylinoleic acid at 100 uM
[14] = dose or concentration not given here

SMILES	inhibition [1]	inhibition (Coxsackievirus B4 [2])	IC50 (CCRF-CEM)	IC50 (HCT-116)	IC50 (MCF7)	IC50 (NCI-H460)	IC50 (HaCaT)	inhibition (Human alphaherpesvirus 1)	inhibition (Human alphaherpesvirus 2)	inhibition (Vaccinia virus)	inhibition [3]	inhibition (Human respirovirus 3)	inhibition [4]	inhibition (Sindbis virus)	inhibition (Coxsackievirus B4 [5])	inhibition (Punta Toro virus)	inhibition [6]	inhibition (Felid alphaherpesvirus 1)	inhibition (Feline coronavirus)	inhibition (Influenza A virus [7])	further results
CC(C(=O)NNC(=O)NC1CCCC1)c1cccc(Oc2ccccc2)c1 (configuration not stated)	inactive	inactive	73 µM	36 µM	20 µM	33 µM	18 µM	inactive	inactive	inactive	inactive	inactive	inactive	inactive	inactive	inactive	inactive	inactive	inactive	inactive	IC50 (L1210): 55 µM; IC50 (HeLa): 39 µM; inhibition (Influenza A virus [8]): inactive; inhibition (Influenza B virus): inactive; inhibition [9]: inactive; inhibition [10]: inactive; Activity [11]: 16%; Activity [12]: 19%; inhibition [13, 14]: 21%; inhibition (Glycine max): inactive
CC(C(=O)NNC(=O)NC1CCCCC1)c1cccc(Oc2ccccc2)c1 (configuration not stated)	inactive	inactive	53 µM	22 µM	17 µM	24 µM	19 µM	inactive	inactive	inactive	inactive	inactive	inactive	inactive	inactive	inactive	inactive	inactive	inactive	inactive	IC50 (L1210): 35 µM; IC50 (HeLa): 48 µM; inhibition (Influenza A virus [8]): inactive; inhibition (Influenza B virus): inactive; inhibition [9]: inactive; inhibition [10]: inactive; Activity [11]: 19%; Activity [12]: 22%; inhibition [13, 14]: 63%; inhibition (Glycine max): 13%
CC(C(=O)NNC(=O)NCCc1ccccc1)c1cccc(Cc2ccccc2)c1 (configuration not stated)	inactive	inactive	29 µM	20 µM	15 µM	22 µM	16 µM	inactive	inactive	inactive	inactive	inactive	inactive	inactive	inactive	inactive	inactive	inactive	inactive	inactive	IC50 (L1210): 31 µM; IC50 (HeLa): 58 µM; inhibition (Influenza A virus [8]): inactive; inhibition (Influenza B virus): inactive; inhibition [9]: inactive; inhibition [10]: inactive; Activity [11]: 8%; Activity [12]: 15%; inhibition [13, 14]: 71%; inhibition (Glycine max): 17%
CC(C(=O)NNC(=O)NC1CCCC1)c1cccc(Cc2ccccc2)c1 (configuration not stated)	inactive	inactive	66 µM	33 µM	19 µM	38 µM	50 µM	inactive	inactive	inactive	inactive	inactive	inactive	inactive	inactive	inactive	inactive	inactive	inactive	inactive	IC50 (HeLa): 43 µM; inhibition (Influenza A virus [8]): inactive; inhibition (Influenza B virus): inactive; inhibition [9]: inactive; inhibition [10]: inactive; Activity [11]: 4%; Activity [12]: 12%; inhibition [13]: inactive; inhibition (Glycine max): inactive
CC(C(=O)NNC(=O)NCC1CCCCC1)c1cccc(Oc2ccccc2)c1 (configuration not stated)	inactive	inactive	24 µM	15 µM	13 µM	19 µM	20 µM	inactive	inactive	inactive	inactive	inactive	inactive	inactive	inactive	inactive	inactive	inactive	inactive	inactive	IC50 (L1210): 22 µM; inhibition (Influenza A virus [8]): inactive; inhibition (Influenza B virus): inactive; inhibition [9]: inactive; inhibition [10]: inactive; Activity [11]: 18%; Activity [12]: 21%; inhibition [13, 14]: 64%; inhibition (Glycine max): 12%
CC(C(=O)NNC(=O)NCC1CCCCC1)c1cccc(Cc2ccccc2)c1 (configuration not stated)	inactive	inactive	20 µM	16 µM	18 µM	18 µM	12 µM	inactive	inactive	inactive	inactive	inactive	inactive	inactive	inactive	inactive	inactive	inactive	inactive	inactive	IC50 (L1210): 22 µM; inhibition (Influenza A virus [8]): inactive; inhibition (Influenza B virus): inactive; inhibition [9]: inactive; inhibition [10]: inactive; Activity [11]: 5%; Activity [12]: 12%; inhibition [13, 14]: 61%; inhibition (Glycine max): 9%
